Data from ChEMBL document CHEMBL1158358, “Synthesis, antimicrobial and cytotoxic activities of some 5-arylidene-4-thioxo-thiazolidine-2-ones” (Eur J Med Chem, 2009).
Values after ≈ are worked out from the molar mass of the structure shown.

Columns and labels:
Type in all cases: functional
[1] = test system: Staphylococcus aureus; experiment: Antimicrobial activity against multidrug-resistant Staphylococcus aureus H.C. 21141 isolate after 20 hrs by twofold serial dilution technique; settings: H.C. 21141, 20 h
Procedure, shortened: (§1)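 Twofold serial dilution MIC in agar plates against Gram-positive strains and multidrug-resistant clinical isolates. Inoculum applied was 10⁵ CFU/plate. Plates with culture medium plus DMSO served as negative control. MIC was read after incubation at 35 °C for 20 h.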

[2] = test system: NCI-H292; experiment: Cytotoxicity against human NCI-H292 cells at 1.25 ug/mL after 72 hrs by MTT assay; settings: NCI-H292, 72 h, read-out: GI
Procedure, shortened: (§2)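 MTT antiproliferative assay. Cells were diluted to 10⁵ cells/mL in 96-well plates and preincubated for 24 h at 37 °C in humid 5% CO₂. Compounds or vincristine (reference) were then added. Formazan was dissolved and OD read at 540 nm, compared with medium-only control cells. Run in triplicate.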

[3] = test system: Staphylococcus aureus; experiment: Antimicrobial activity against Staphylococcus aureus UFPEDA 01 after 20 hrs by twofold serial dilution technique; settings: UFPEDA 01, 20 h; procedure, shortened: as §1
[4] = test system: Escherichia coli; experiment: Antimicrobial activity against Escherichia coli UFPEDA 224 at 300 ug/disk after 24 hrs by disk diffusion method; settings: UFPEDA 224, 24 h, read-out: IZ
Procedure, shortened: (§3)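 Preliminary screen by disk diffusion. Paper disks (6 mm) holding 300 µg of compound were placed on agar plates inoculated with a standardized microbial suspension. DMSO-only disks served as negative controls. A mean inhibition zone below 7 mm was scored as no sensitivity. Values are means, n = 3.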

[5] = test system: Staphylococcus aureus; experiment: Antimicrobial activity against multidrug-resistant Staphylococcus aureus H.C. 20981 isolate after 20 hrs by twofold serial dilution technique; settings: H.C. 20981, 20 h; procedure, shortened: as §1
[6] = test system: Staphylococcus aureus; experiment: Antimicrobial activity against multidrug-resistant Staphylococcus aureus H.C. 20489 isolate after 20 hrs by twofold serial dilution technique; settings: H.C. 20489, 20 h; procedure, shortened: as §1
[7] = test system: Staphylococcus aureus; experiment: Antimicrobial activity against multidrug-resistant Staphylococcus aureus H.C. 20905 isolate after 20 hrs by twofold serial dilution technique; settings: H.C. 20905, 20 h; procedure, shortened: as §1
[8] = test system: Candida albicans; experiment: Antimicrobial activity against Candida albicans UFPEDA 1007 after 48 hrs by twofold serial dilution technique; settings: UFPEDA 1007, 48 h
Procedure, shortened: (§4)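 MIC was determined by twofold serial dilution. Bacteria were tested in plates at 10⁵ CFU/plate and read after 20 h. C. albicans was tested in tubes at 10³ CFU/tube and read after 48 h. All incubations were at 35 °C. Medium plus DMSO served as the negative control.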

[9] = test system: NCI-H292; experiment: Cytotoxicity against human NCI-H292 cells at 10 ug/mL after 72 hrs by MTT assay; settings: NCI-H292, 72 h, read-out: GI; procedure, shortened: as §2
[10] = test system: Serratia marcescens; experiment: Antimicrobial activity against Serratia marcescens UFPEDA 398 at 300 ug/disk after 24 hrs by disk diffusion method; settings: UFPEDA 398, 24 h, read-out: IZ; procedure, shortened: as §3
[11] = test system: HEp-2; experiment: Cytotoxicity against human Hep2 cells at 5 ug/mL after 72 hrs by MTT assay; settings: HEp-2, 72 h, read-out: GI; procedure, shortened: as §2
[12] = test system: Staphylococcus aureus; experiment: Antimicrobial activity against multidrug-resistant Staphylococcus aureus H.C. 21036 isolate after 20 hrs by twofold serial dilution technique; settings: H.C. 21036, 20 h; procedure, shortened: as §1
[13] = test system: Staphylococcus aureus; experiment: Antimicrobial activity against Staphylococcus aureus UFPEDA 01 at 300 ug/disk after 24 hrs by disk diffusion method; settings: UFPEDA 01, 24 h, read-out: IZ; procedure, shortened: as §3
[14] = test system: HEp-2; experiment: Cytotoxicity against human Hep2 cells at 1.25 ug/mL after 72 hrs by MTT assay; settings: HEp-2, 72 h, read-out: GI; procedure, shortened: as §2
[15] = test system: Enterococcus faecalis; experiment: Antimicrobial activity against Enterococcus faecalis UFPEDA 138 after 20 hrs by twofold serial dilution technique; settings: UFPEDA 138, 20 h; procedure, shortened: as §4
[16] = test system: Enterococcus faecalis; experiment: Antimicrobial activity against multidrug-resistant Enterococcus faecalis H.C. 24962 isolate after 20 hrs by twofold serial dilution technique; settings: H.C. 24962, 20 h; procedure, shortened: as §1
[17] = test system: Staphylococcus; experiment: Antimicrobial activity against coagulase-negative Staphylococcus H.A.M. 338 isolate after 20 hrs by twofold serial dilution technique; settings: H.A.M. 338, 20 h; procedure, shortened: as §4
[18] = test system: HEp-2; experiment: Cytotoxicity against human Hep2 cells at 2.5 ug/mL after 72 hrs by MTT assay; settings: HEp-2, 72 h, read-out: GI; procedure, shortened: as §2
[19] = test system: Enterococcus faecalis; experiment: Antimicrobial activity against Enterococcus faecalis UFPEDA 138 at 300 ug/disk after 24 hrs by disk diffusion method; settings: UFPEDA 138, 24 h, read-out: IZ; procedure, shortened: as §3
[20] = test system: Enterococcus faecalis; experiment: Antimicrobial activity against multidrug-resistant Enterococcus faecalis H.C. 21944 isolate after 20 hrs by twofold serial dilution technique; settings: H.C. 21944, 20 h; procedure, shortened: as §1
[21] = test system: Bacillus subtilis; experiment: Antimicrobial activity against Bacillus subtilis UFPEDA 16 after 20 hrs by twofold serial dilution technique; settings: UFPEDA 16, 20 h; procedure, shortened: as §4
[22] = test system: Mycolicibacterium smegmatis; experiment: Antimicrobial activity against Mycobacterium smegmatis UFPEDA 71 at 300 ug/disk after 24 hrs by disk diffusion method; settings: UFPEDA 71, 24 h, read-out: IZ; procedure, shortened: as §3
[23] = test system: Staphylococcus aureus; experiment: Antimicrobial activity against multidrug-resistant Staphylococcus aureus H.C. 20794 isolate after 20 hrs by twofold serial dilution technique; settings: H.C. 20794, 20 h; procedure, shortened: as §1
[24] = test system: Enterococcus faecalis; experiment: Antimicrobial activity against multidrug-resistant Enterococcus faecalis H.C. 24708 isolate after 20 hrs by twofold serial dilution technique; settings: H.C. 24708, 20 h; procedure, shortened: as §1
[25] = test system: NCI-H292; experiment: Cytotoxicity against human NCI-H292 cells at 5 ug/mL after 72 hrs by MTT assay; settings: NCI-H292, 72 h, read-out: GI; procedure, shortened: as §2
[26] = test system: Mycolicibacterium smegmatis; experiment: Antimicrobial activity against Mycobacterium smegmatis UFPEDA 71 after 20 hrs by twofold serial dilution technique; settings: UFPEDA 71, 20 h; procedure, shortened: as §4
[27] = test system: Micrococcus luteus; experiment: Antimicrobial activity against Micrococcus luteus UFPEDA 06 at 300 ug/disk after 24 hrs by disk diffusion method; settings: UFPEDA 06, 24 h, read-out: IZ; procedure, shortened: as §3
[28] = test system: NCI-H292; experiment: Cytotoxicity against human NCI-H292 cells at 2.5 ug/mL after 72 hrs by MTT assay; settings: NCI-H292, 72 h, read-out: GI; procedure, shortened: as §2
[29] = test system: Micrococcus luteus; experiment: Antimicrobial activity against Micrococcus luteus UFPEDA 06 after 20 hrs by twofold serial dilution technique; settings: UFPEDA 06, 20 h; procedure, shortened: as §4
[30] = test system: Bacillus subtilis; experiment: Antimicrobial activity against Bacillus subtilis UFPEDA 16 at 300 ug/disk after 24 hrs by disk diffusion method; settings: UFPEDA 16, 24 h, read-out: IZ; procedure, shortened: as §3
[31] = test system: Pseudomonas aeruginosa; experiment: Antimicrobial activity against Pseudomonas aeruginosa UFPEDA 39 at 300 ug/disk after 24 hrs by disk diffusion method; settings: UFPEDA 39, 24 h, read-out: IZ; procedure, shortened: as §3
[32] = test system: Candida albicans; experiment: Antimicrobial activity against Candida albicans UFPEDA 1007 at 300 ug/disk after 48 hrs by disk diffusion method; settings: UFPEDA 1007, 48 h, read-out: IZ; procedure, shortened: as §3
[33] = test system: HEp-2; experiment: Cytotoxicity against human Hep2 cells at 10 ug/mL after 72 hrs by MTT assay; settings: HEp-2, 72 h, read-out: GI; procedure, shortened: as §2
[34] = test system: Staphylococcus; experiment: Antimicrobial activity against coagulase-negative Staphylococcus H.A.M. 278 isolate after 20 hrs by twofold serial dilution technique; settings: H.A.M. 278, 20 h; procedure, shortened: as §4
[35] = test system: Enterococcus faecalis; experiment: Antimicrobial activity against multidrug-resistant Enterococcus faecalis H.C. 21752 isolate after 20 hrs by twofold serial dilution technique; settings: H.C. 21752, 20 h; procedure, shortened: as §1

With `O=C1NC(=S)/C(=C/c2ccc(Cl)c(Cl)c2)S1` the MIC [1] was 2 µg/mL (≈ 6.89 µM), the inhibition of growth at 1.25 µg/mL [2] was 9.18% and the MIC [3] was 4 µg/mL (≈ 13.8 µM). For the same molecule, the zone of inhibition at 300 µg/disc [4] was under 7 mm, the MIC [5] was 2 µg/mL (≈ 6.89 µM) and the MIC [6] was 2 µg/mL (≈ 6.89 µM). The MIC [7] was 4 µg/mL (≈ 13.8 µM), the MIC [8] was 32 µg/mL (≈ 110 µM) and the inhibition of growth at 10 µg/mL [9] was 43.3%. The zone of inhibition at 300 µg/disc [10] was under 7 mm, the inhibition of growth at 5 µg/mL [11] was 11% and the MIC [12] was 4 µg/mL (≈ 13.8 µM). The zone of inhibition at 300 µg/disc [13] was 25 mm, the inhibition of growth at 1.25 µg/mL [14] was -5.45% and the MIC [15] was 8 µg/mL (≈ 27.6 µM). It also gave an MIC [16] of 16 µg/mL (≈ 55.1 µM), an MIC [17] of 2 µg/mL (≈ 6.89 µM) and an inhibition of growth at 2.5 µg/mL [18] of 5.03%. It also gave a zone of inhibition at 300 µg/disc [19] of 20 mm, an MIC [20] of 4 µg/mL (≈ 13.8 µM) and an MIC [21] of 4 µg/mL (≈ 13.8 µM). It also gave a zone of inhibition at 300 µg/disc [22] of 20 mm, an MIC [23] of 2 µg/mL (≈ 6.89 µM) and an MIC [24] of 16 µg/mL (≈ 55.1 µM). For the same molecule, the inhibition of growth at 5 µg/mL [25] was 35.8%, the MIC [26] was 32 µg/mL (≈ 110 µM) and the zone of inhibition at 300 µg/disc [27] was 27 mm. It also gave an inhibition of growth at 2.5 µg/mL [28] of 19.4%, an MIC [29] of 4 µg/mL (≈ 13.8 µM) and a zone of inhibition at 300 µg/disc [30] of 27 mm. The zone of inhibition at 300 µg/disc [31] was under 7 mm, the zone of inhibition at 300 µg/disc [32] was 14 mm and the inhibition of growth at 10 µg/mL [33] was 16.4%. The MIC [34] was 4 µg/mL (≈ 13.8 µM) and the MIC [35] was 8 µg/mL (≈ 27.6 µM).
